Measured values as given in ChEMBL document CHEMBL1142319, “New antitumor imidazo[2,1-b]thiazole guanylhydrazones and analogues” (2008).

How the values were obtained:
Format in all cases: functional
Conditions in all cases: for TGI: read-out: pTGI (converted)
Cancer cell lines [1] = assay: Inhibition of human colon cancer cells
Procedure, shortened: (§1)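 NCI 60-cell-line panel, with results grouped by tissue subpanel. Compounds dissolved in DMSO and tested at five 10-fold dilutions, top concentration 10^-4 M. Values given as -log molar concentration for 50% growth inhibition (pGI50), total growth inhibition (pTGI) and 50% cell kill (pLC50), with subpanel means calculated.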

Leukemia cell = assay: Inhibition of human leukemia cells; procedure, shortened: as §1
Cancer cell lines [2] = assay: Inhibition of human non-small cell lung cancer cells; procedure, shortened: as §1
Cancer cell lines [3] = assay: Inhibition of human CNS cancer cells; procedure, shortened: as §1
Melanoma cell = assay: Inhibition of human melanoma cells; procedure, shortened: as §1
Cancer cell lines [4] = assay: Inhibition of human ovarian cancer cells; procedure, shortened: as §1
Cancer cell lines [5] = assay: Inhibition of human renal cancer cells; procedure, shortened: as §1
Cancer cell lines [6] = assay: Inhibition of human prostate cancer cells; procedure, shortened: as §1
Cancer cell lines [7] = assay: Inhibition of human breast cancer cells; procedure, shortened: as §1

| SMILES | GI50 (Cancer cell lines [1]) | TGI (Cancer cell lines [1]) | GI50 (Leukemia cell) | TGI (Leukemia cell) | GI50 (Cancer cell lines [2]) | TGI (Cancer cell lines [2]) | GI50 (Cancer cell lines [3]) | TGI (Cancer cell lines [3]) | GI50 (Melanoma cell) | TGI (Melanoma cell) | GI50 (Cancer cell lines [4]) | TGI (Cancer cell lines [4]) | GI50 (Cancer cell lines [5]) | TGI (Cancer cell lines [5]) | GI50 (Cancer cell lines [6]) | TGI (Cancer cell lines [6]) | GI50 (Cancer cell lines [7]) | TGI (Cancer cell lines [7]) |
| --- | --- | --- | --- | --- | --- | --- | --- | --- | --- | --- | --- | --- | --- | --- | --- | --- | --- | --- |
| N=C(N)N/N=C/c1c(-c2cc(Cl)sc2Cl)nc2sccn12 | 0.977 µM | 2.34 µM | 1 µM | 2.14 µM | 2.69 µM | 10.7 µM | 1.12 µM | 2.82 µM | 2.82 µM | 7.24 µM | 1.1 µM | 3.55 µM | 1.62 µM | 5.75 µM | 1.55 µM | 6.17 µM | 1.66 µM | 4.27 µM |
| N=C(N)N/N=C/c1c(-c2ccc(Cl)c([N+](=O)[O-])c2)nc2ccccn12 | 1.86 µM | 7.94 µM | 1.7 µM | 3.8 µM | 1.7 µM | 3.8 µM | 1.2 µM | 3.02 µM | 2.04 µM | 3.63 µM | 1.86 µM | 3.63 µM | 2.19 µM | 4.9 µM | 1.51 µM | 3.09 µM | 2.29 µM | 5.37 µM |
| COc1cc([N+](=O)[O-])c(OC)cc1-c1nc2sc(Cl)cn2c1/C=N\Nc1ccccn1 | 44.7 µM |  | 9.12 µM | 35.5 µM | 25.7 µM |  | 15.5 µM | 30.2 µM | 33.1 µM | 46.8 µM | 20 µM | 33.1 µM | 13.5 µM | 30.9 µM | 16.2 µM |  | 17.4 µM | 41.7 µM |
| Cc1cc(-c2nc3sccn3c2/C=N/NC(=N)N)c(C)s1 | 15.5 µM | 32.4 µM | 15.5 µM |  | 16.6 µM | 33.1 µM | 15.5 µM | 30.2 µM | 16.2 µM | 30.9 µM | 17.4 µM | 33.9 µM | 17.8 µM | 32.4 µM | 13.8 µM | 26.9 µM | 16.2 µM | 30.2 µM |
| Cc1cn2c(/C=N/NC(=N)N)c(-c3ccsc3)nc2s1 | 5.37 µM | 20.4 µM | 7.76 µM | 46.8 µM | 13.8 µM | 41.7 µM | 6.92 µM | 19.5 µM | 8.13 µM | 19.5 µM | 11 µM | 27.5 µM | 10.2 µM | 28.2 µM | 7.59 µM | 20 µM | 7.76 µM | 22.4 µM |
| COc1cc(OC)cc(-c2nc3sccn3c2/C=N/NC(=N)N)c1 | 6.03 µM | 14.8 µM | 10.2 µM | 19.1 µM | 9.33 µM | 20.4 µM | 8.13 µM | 17.4 µM | 8.51 µM | 17.8 µM | 7.94 µM | 17 µM | 8.51 µM | 17.8 µM | 9.33 µM | 16.2 µM | 10 µM | 20.4 µM |
| Cc1cc(-c2nc3n(c2/C=N/NC(=N)N)CCS3)c(C)s1 | 13.8 µM | 29.5 µM | 20.9 µM |  | 17 µM | 35.5 µM | 18.6 µM | 34.7 µM | 15.5 µM | 29.5 µM | 24 µM | 47.9 µM | 17.4 µM | 38 µM | 15.5 µM | 30.9 µM | 24 µM | 41.7 µM |
| N=C(N)N/N=C/c1c(-c2cc(Cl)sc2Cl)nc2n1CCS2 | 1.82 µM | 16.2 µM | 10.2 µM | 24.5 µM | 11.2 µM | 22.4 µM | 8.71 µM | 17.4 µM | 10 µM | 20.4 µM | 10.5 µM | 22.9 µM | 10 µM | 20 µM | 8.13 µM | 15.1 µM | 12.3 µM | 22.9 µM |
| N=C(N)N/N=C/c1c(-c2ccc(Cl)c([N+](=O)[O-])c2)nc2sc3ccccc3n12 | 0.339 µM | 3.63 µM | 0.138 µM |  | 0.676 µM | 3.8 µM | 0.447 µM | 3.02 µM | 0.708 µM | 2.75 µM | 1.1 µM | 1.95 µM | 0.832 µM | 3.89 µM | 2.29 µM | 14.8 µM | 0.741 µM | 9.55 µM |
| Cc1cn2c(/C=N/NC(=N)N)c(-c3cccs3)nc2s1 | 2.57 µM | 8.13 µM | 1.82 µM | 4.07 µM | 7.76 µM | 25.1 µM | 4.27 µM | 11.7 µM | 2.24 µM | 5.89 µM | 6.46 µM | 17.4 µM | 4.27 µM | 14.1 µM | 3.02 µM | 12.3 µM | 5.75 µM | 18.6 µM |
| N=C(N)N/N=C/c1c(-c2ccsc2)nc2n1CCS2 | 22.9 µM |  | 19.1 µM |  | 28.8 µM |  | 25.1 µM |  | 21.9 µM |  | 14.5 µM |  | 28.2 µM |  | 17.4 µM |  | 32.4 µM |  |
| Cc1cn2c(/C=N/Nc3ccccn3)c(-c3ccc(Cl)c([N+](=O)[O-])c3)nc2s1 | 26.3 µM | 42.7 µM | 16.6 µM | 33.9 µM | 11.5 µM | 30.9 µM | 7.76 µM | 19.5 µM | 18.2 µM | 38 µM | 9.12 µM | 25.7 µM | 15.5 µM | 39.8 µM | 11.7 µM | 38.9 µM | 13.8 µM | 38.9 µM |
| N=C(N)N/N=C/c1c(-c2cccs2)nc2n1CCS2 | 17.4 µM | 38.9 µM | 18.6 µM | 38.9 µM | 28.8 µM |  | 19.1 µM | 39.8 µM | 21.4 µM | 38 µM | 39.8 µM |  | 22.9 µM |  | 19.5 µM | 36.3 µM | 17.4 µM | 40.7 µM |
| N=C(N)N/N=C/c1c(-c2ccsc2)nc2sccn12 | 14.1 µM | 29.5 µM | 6.92 µM | 24 µM | 15.1 µM | 30.2 µM | 15.1 µM | 28.8 µM | 17 µM | 31.6 µM | 15.5 µM | 31.6 µM | 14.8 µM | 29.5 µM | 14.8 µM | 28.8 µM | 17.4 µM | 31.6 µM |
| CCOC(=O)c1nc2sc(Cl)cn2c1/C=N\NC(=N)N | 20.9 µM | 47.9 µM | 14.1 µM | 38.9 µM | 18.2 µM | 41.7 µM | 19.5 µM |  | 19.5 µM | 45.7 µM | 20.9 µM |  | 21.4 µM |  | 17 µM | 38.9 µM | 22.9 µM |  |
| N=C(N)N/N=C/c1c(-c2cccs2)nc2sccn12 | 9.77 µM | 24 µM | 6.76 µM | 38 µM | 12.9 µM | 29.5 µM | 12 µM | 25.7 µM | 15.1 µM | 28.8 µM | 10.2 µM | 26.9 µM | 8.32 µM | 21.9 µM | 12.3 µM | 24.5 µM | 14.8 µM | 28.2 µM |
| Cc1cc(-c2nc3sc(C)cn3c2/C=N/NC(=N)N)c(C)s1 | 3.72 µM | 11.7 µM | 47.9 µM |  | 9.77 µM | 25.1 µM | 8.32 µM | 18.2 µM | 7.41 µM | 15.1 µM | 12 µM | 33.1 µM | 14.1 µM | 32.4 µM | 4.79 µM | 19.1 µM | 4.47 µM | 13.5 µM |
| COc1cc([N+](=O)[O-])c(OC)cc1-c1nc2sc(Cl)cn2c1/C=N\NC(=N)N/N=C\c1c(-c2cc(OC)c([N+](=O)[O-])cc2OC)nc2sc(Cl)cn12 | 2.24 µM | 7.08 µM | 2.34 µM |  | 2.04 µM | 3.98 µM | 1.62 µM | 2.57 µM | 1.91 µM | 5.13 µM | 1.82 µM | 3.8 µM | 2.19 µM | 4.9 µM | 1.95 µM | 3.8 µM | 3.31 µM | 6.76 µM |
